Legend:
[1] = Metabolic stability in rat liver microsomes assessed as parent compound remaining after 60 mins; assay type: ADME, microsome; conditions: read-out: Stability
[2] = Metabolic stability in human liver microsomes assessed as parent compound remaining after 60 mins; assay type: ADME, microsome; conditions: read-out: Stability
[3] = Cytotoxicity against human HuH7 cells after 24 hrs; assay type: cell-based, Huh-7
[4] = Half life in Sprague-Dawley rat at 1 mg/kg, iv; assay type: ADME, organism-based; conditions: in vivo
In short: (§1)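 Sprague-Dawley rats (n=3) dosed iv at 1 mg/kg as a solution in 10% NMP/10% solutol/40% PEG-400/40% saline.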

Rattus norvegicus = test: Clearance in Sprague-Dawley rat at 1 mg/kg, iv; assay type: ADME, organism-based; conditions: in vivo; in short: as §1
[5] = Volume of distribution at steady state in Sprague-Dawley rat at 1 mg/kg, iv; assay type: ADME, organism-based; conditions: in vivo, read-out: Vdss; in short: as §1
[6] = AUC (infinity) in Sprague-Dawley rat at 1 mg/kg, iv; assay type: ADME, organism-based; design: dose 1 mg/kg, time infinity, route intravenous; conditions: in vivo; in short: as §1
[7] = Oral bioavailability in Sprague-Dawley rat at 5 mg/kg; assay type: ADME, organism-based; conditions: in vivo
In short: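 Sprague-Dawley rats (n=3) dosed po at 5 mg/kg as a solution in 10% NMP/10% solutol/40% PEG-400/40% saline. Iv arm given at 1 mg/kg in the same vehicle.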

[8] = Intrinsic solubility of the compound; assay type: physicochemical

For `CNC(=O)c1c(-c2ccc(F)cc2)oc2cc3c(cc12)[C@H](C)O[C@H](CO)CN3S(C)(=O)=O`, the remaining at 1 h [1] was 60%, the remaining at 1 h [2] was 100% and the CC50 at 24 h [3] was over 3 µM. It also gave a half-life [4] of 1.32 h, a clearance (Rattus norvegicus) of 22 mL/min/kg and a Vd [5] of 2.25 L/kg. It also gave an AUC(0-inf) [6] of 759 ng·h/mL and a bioavailability [7] of 73%.
Molecule `CNC(=O)c1c(-c2ccc(F)cc2)oc2cc3c(cc12)[C@H](C)n1nncc1CN3S(C)(=O)=O` has a half-life [4] of 2.43 h, a clearance (Rattus norvegicus) of 12.8 mL/min/kg and a Vd [5] of 1.41 L/kg. For the same molecule, the AUC(0-inf) [6] was 1300 ng·h/mL and the bioavailability [7] was 57%.
With `CS(=O)(=O)N1CCCCc2cc3c(-c4ncc[nH]4)c(-c4ccc(F)cc4)oc3cc21` the solubility [8] was “Insoluble”.
Work on `CNC(=O)c1c(-c2ccc(F)cc2)oc2cc3c(cc12)[C@H](C)OCCN3S(C)(=O)=O` yielded a remaining at 1 h [1] of 5% and a remaining at 1 h [2] of 32.6%.
In the case of `CNC(=O)c1c(-c2ccc(F)cc2)oc2cc3c(cc12)[C@H](C)NC(=O)CN3S(C)(=O)=O`, the half-life [4] is reported as 0.68 h, the clearance (Rattus norvegicus) is reported as 44.5 mL/min/kg and the Vd [5] is reported as 1.74 L/kg. The AUC(0-inf) [6] was 379 ng·h/mL and the bioavailability [7] was 14%.
`CNC(=O)c1c(-c2ccc(F)cc2)oc2cc3c(cc12)[C@H](C)O[C@H](CS(C)(=O)=O)CN3S(C)(=O)=O` showed a remaining at 1 h [1] of 100%, a remaining at 1 h [2] of 100% and a CC50 at 24 h [3] of over 10 µM.
With `CNC(=O)c1c(-c2ccc(F)cc2)oc2cc3c(cc12)[C@H](C)CCCN3S(C)(=O)=O` the half-life [4] was 0.96 h, the clearance (Rattus norvegicus) was 38.2 mL/min/kg and the Vd [5] was 2.36 L/kg. It also gave an AUC(0-inf) [6] of 439 ng·h/mL and a bioavailability [7] of 22%.
Molecule `CNC(=O)c1c(-c2ccc(F)cc2)oc2cc3c(cc12)[C@@H](C)OCCN3S(C)(=O)=O` has a half-life [4] of 0.34 h, a clearance (Rattus norvegicus) of 78 mL/min/kg and a Vd [5] of 1.79 L/kg. It also gave an AUC(0-inf) [6] of 234 ng·h/mL and a bioavailability [7] of 16%.
For `CNC(=O)c1c(-c2ccc(F)cc2)oc2cc3c(cc12)C(C)NC(=O)CN3S(C)(=O)=O` (racemic), the solubility [8] was “Insoluble”.
Work on `CNC(=O)c1c(-c2ccc(F)cc2)oc2cc3c(cc12)C(C)OC(CO)CN3S(C)(=O)=O` (racemic) yielded a remaining at 1 h [1] of 68.9% and a remaining at 1 h [2] of 85.9%.
With `CNC(=O)c1c(-c2ccc(F)cc2)oc2cc3c(cc12)C(C)N(C)C(=O)CN3S(C)(=O)=O` (racemic) the solubility [8] was “Insoluble”.
With `CNC(=O)c1c(-c2ccc(F)cc2)oc2cc3c(cc12)C(C)N(C)CCN3S(C)(=O)=O` (racemic) the solubility [8] was “Soluble”.
For `CNC(=O)c1c(-c2ccc(F)cc2)oc2cc3c(cc12)C(C)n1nnnc1CN3S(C)(=O)=O` (racemic), the solubility [8] was “Insoluble”.
Molecule `CNC(=O)c1c(-c2ccc(F)cc2)oc2cc3c(cc12)C(C)OC(CS(C)(=O)=O)CN3S(C)(=O)=O` (racemic) has a remaining at 1 h [1] of 99.7%, a remaining at 1 h [2] of 100% and a half-life [4] of 3.62 h. The clearance (Rattus norvegicus) was 16 mL/min/kg, the Vd [5] was 1.51 L/kg and the AUC(0-inf) [6] was 1060 ng·h/mL. For the same molecule, the bioavailability [7] was 30%.
Molecule `CNC(=O)c1c(-c2ccc(F)cc2)oc2cc3c(cc12)C(C)CCCN3S(C)(=O)=O` (racemic) has a remaining at 1 h [1] of 0.8% and a remaining at 1 h [2] of 0.8%.
In the case of `CNC(=O)c1c(-c2ccc(F)cc2)oc2cc3c(cc12)C(C)NCCN3S(C)(=O)=O` (racemic), the solubility [8] is reported as “Soluble”.
For `CNC(=O)c1c(-c2ccc(F)cc2)oc2cc3c(cc12)C(C)n1nncc1CN3S(C)(=O)=O` (racemic), the solubility [8] was “Insoluble”.
For `CNC(=O)c1c(-c2ccc(F)cc2)oc2cc3c(cc12)C(C)n1ccnc1CN3S(C)(=O)=O` (racemic), the solubility [8] was “Insoluble”.
Work on `CNC(=O)c1c(-c2ccc(F)cc2)oc2cc(N(CCO)S(C)(=O)=O)c(C3CC3)cc12` [NESBUVIR] yielded a remaining at 1 h [1] of 84%, a remaining at 1 h [2] of 53.3% and a half-life [4] of 2.73 h. It also gave a clearance (Rattus norvegicus) of 10.4 mL/min/kg, a Vd [5] of 1.52 L/kg and an AUC(0-inf) [6] of 1610 ng·h/mL. For the same molecule, the bioavailability [7] was 73%.

From ChEMBL document CHEMBL4184265, “Discovery of novel potent HCV NS5B polymerase non-nucleoside inhibitors bearing a fused benzofuran scaffold” (Bioorg Med Chem Lett, 2018)
